Reference: ChEMBL document CHEMBL2203170, “Synthesis, DNA-PK inhibition, anti-platelet activity studies of 2-(N-substituted-3-aminopyridine)-substituted-1,3-benzoxazines and DNA-PK and PI3K inhibition, homology modelling studies of 2-morpholino-(7,8-di and 8-substituted)-1,3-benzoxazines” (Eur J Med Chem, 2012)

Assays:
[1] = molecular target: DNA-dependent protein kinase catalytic subunit (Homo sapiens, UniProt P78527); assay: Inhibition of DNA-PK using EPPLSQEAFADLWKK as substrate after 5 mins by ADP-Glo kinase assay
[2] = Antiplatelet activity against human platelet assessed as inhibition of collagen-induced platelet aggregation incubated for 2 mins before collagen induction by two-channel platelet aggregometer; format: functional, cell-based
In short: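 Venous blood from healthy, drug-free volunteers collected into trisodium citrate 22.0 g/L. Aggregation was measured optically in a two-channel aggregometer, following an earlier protocol.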

[3] = molecular target: Phosphatidylinositol 4,5-bisphosphate 3-kinase catalytic subunit alpha isoform (Homo sapiens, UniProt P42336); assay: Inhibition of PI3Kalpha by HTRF assay in presence of ATP
[4] = molecular target: T1, Phosphatidylinositol 4,5-bisphosphate 3-kinase catalytic subunit delta isoform (Homo sapiens, UniProt O00329); assay: Inhibition of PI3Kdelta by HTRF assay in presence of ATP
T1 sequence (O00329 whole entry): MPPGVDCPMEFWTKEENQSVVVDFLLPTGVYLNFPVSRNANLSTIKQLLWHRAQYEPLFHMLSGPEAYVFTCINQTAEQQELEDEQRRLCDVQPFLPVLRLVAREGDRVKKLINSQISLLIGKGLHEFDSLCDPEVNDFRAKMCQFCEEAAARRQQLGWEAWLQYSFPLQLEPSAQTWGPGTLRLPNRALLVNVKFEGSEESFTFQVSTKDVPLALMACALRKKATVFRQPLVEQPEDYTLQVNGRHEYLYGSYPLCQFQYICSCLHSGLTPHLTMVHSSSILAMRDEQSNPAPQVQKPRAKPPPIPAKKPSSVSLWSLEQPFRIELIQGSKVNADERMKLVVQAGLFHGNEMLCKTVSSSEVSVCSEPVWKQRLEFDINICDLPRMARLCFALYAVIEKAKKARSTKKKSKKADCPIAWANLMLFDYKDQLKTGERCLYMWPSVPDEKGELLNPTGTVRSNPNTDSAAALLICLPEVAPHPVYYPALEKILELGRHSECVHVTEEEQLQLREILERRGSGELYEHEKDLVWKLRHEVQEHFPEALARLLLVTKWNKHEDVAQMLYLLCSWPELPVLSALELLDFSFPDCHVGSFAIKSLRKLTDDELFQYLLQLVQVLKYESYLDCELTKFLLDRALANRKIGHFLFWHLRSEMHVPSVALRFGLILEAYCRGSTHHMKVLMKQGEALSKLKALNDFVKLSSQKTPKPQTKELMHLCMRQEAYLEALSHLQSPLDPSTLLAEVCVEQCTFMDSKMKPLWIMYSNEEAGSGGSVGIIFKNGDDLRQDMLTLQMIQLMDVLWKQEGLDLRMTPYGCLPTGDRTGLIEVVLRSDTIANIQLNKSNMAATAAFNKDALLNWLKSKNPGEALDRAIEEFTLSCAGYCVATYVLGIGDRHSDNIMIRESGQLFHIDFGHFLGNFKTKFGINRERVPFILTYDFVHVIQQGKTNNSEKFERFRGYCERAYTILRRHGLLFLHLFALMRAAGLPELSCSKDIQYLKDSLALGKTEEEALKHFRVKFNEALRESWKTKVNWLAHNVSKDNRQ

[5] = molecular target: Phosphatidylinositol 4,5-bisphosphate 3-kinase catalytic subunit gamma isoform (Homo sapiens, UniProt P48736); assay: Inhibition of PI3Kgamma by HTRF assay in presence of ATP
[6] = molecular target: Phosphatidylinositol 4,5-bisphosphate 3-kinase catalytic subunit beta isoform (Homo sapiens, UniProt P42338); assay: Inhibition of PI3Kbeta by HTRF assay in presence of ATP
Phosphatidylinositol 4,5-bisphosphate 3-kinase catalytic subunit beta isoform, sequence (P42338 whole entry, canonical isoform): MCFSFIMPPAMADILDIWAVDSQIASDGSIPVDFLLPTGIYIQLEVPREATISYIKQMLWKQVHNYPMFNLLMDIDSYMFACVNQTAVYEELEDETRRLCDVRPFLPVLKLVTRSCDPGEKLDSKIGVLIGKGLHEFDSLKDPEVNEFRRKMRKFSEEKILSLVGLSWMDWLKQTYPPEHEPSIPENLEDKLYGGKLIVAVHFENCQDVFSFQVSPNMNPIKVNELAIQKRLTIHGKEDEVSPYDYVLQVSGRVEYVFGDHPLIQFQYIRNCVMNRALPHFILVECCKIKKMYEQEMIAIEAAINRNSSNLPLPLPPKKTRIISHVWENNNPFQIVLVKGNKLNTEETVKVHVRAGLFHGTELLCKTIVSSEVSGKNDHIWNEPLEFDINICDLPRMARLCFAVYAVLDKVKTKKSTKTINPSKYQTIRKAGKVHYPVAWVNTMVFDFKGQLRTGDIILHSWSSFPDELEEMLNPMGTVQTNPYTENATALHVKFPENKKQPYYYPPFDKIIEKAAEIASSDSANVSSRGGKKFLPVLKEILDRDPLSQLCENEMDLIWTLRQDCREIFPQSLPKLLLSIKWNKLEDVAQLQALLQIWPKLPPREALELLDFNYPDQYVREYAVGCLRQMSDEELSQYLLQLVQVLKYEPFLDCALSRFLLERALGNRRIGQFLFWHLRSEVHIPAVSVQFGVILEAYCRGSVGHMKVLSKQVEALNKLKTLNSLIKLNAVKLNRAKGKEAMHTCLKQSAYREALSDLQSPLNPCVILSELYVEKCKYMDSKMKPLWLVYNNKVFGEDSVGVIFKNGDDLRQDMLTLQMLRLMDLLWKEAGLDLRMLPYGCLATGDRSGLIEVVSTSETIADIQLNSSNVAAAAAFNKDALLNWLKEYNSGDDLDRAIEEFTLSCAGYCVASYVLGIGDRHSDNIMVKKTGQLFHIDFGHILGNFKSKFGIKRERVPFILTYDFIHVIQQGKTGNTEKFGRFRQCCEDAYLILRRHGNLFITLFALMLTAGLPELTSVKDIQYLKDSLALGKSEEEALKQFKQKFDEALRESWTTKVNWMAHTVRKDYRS

Phosphatidylinositol 4,5-bisphosphate 3-kinase catalytic subunit alpha isoform, sequence (P42336 whole entry, canonical isoform): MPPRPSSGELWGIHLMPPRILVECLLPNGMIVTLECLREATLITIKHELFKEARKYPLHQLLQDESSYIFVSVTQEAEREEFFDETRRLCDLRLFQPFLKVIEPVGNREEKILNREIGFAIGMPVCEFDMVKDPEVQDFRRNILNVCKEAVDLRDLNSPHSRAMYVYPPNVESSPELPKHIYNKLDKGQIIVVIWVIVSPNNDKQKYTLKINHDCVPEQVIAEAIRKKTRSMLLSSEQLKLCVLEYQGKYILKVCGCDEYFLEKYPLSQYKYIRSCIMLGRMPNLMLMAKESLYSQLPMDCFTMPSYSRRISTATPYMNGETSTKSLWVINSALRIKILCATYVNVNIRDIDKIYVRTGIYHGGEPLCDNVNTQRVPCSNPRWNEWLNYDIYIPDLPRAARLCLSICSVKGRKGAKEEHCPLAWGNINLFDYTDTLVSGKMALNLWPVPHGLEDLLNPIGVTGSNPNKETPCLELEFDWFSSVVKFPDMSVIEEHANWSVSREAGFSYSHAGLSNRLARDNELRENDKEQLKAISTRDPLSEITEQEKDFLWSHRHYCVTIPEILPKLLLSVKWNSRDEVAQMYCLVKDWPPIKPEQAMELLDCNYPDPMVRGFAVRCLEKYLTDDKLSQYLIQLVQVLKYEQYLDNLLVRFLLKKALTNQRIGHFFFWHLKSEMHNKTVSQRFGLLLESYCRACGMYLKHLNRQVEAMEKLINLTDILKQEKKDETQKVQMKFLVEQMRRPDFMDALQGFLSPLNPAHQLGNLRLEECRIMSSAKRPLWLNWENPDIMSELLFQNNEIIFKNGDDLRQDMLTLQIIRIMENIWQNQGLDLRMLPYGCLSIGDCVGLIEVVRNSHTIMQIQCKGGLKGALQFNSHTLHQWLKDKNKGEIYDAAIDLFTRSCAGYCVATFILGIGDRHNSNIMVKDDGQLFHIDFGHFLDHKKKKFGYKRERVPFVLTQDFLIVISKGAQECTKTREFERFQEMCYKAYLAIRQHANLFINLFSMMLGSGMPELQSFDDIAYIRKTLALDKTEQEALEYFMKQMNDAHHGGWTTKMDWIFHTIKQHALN
Phosphatidylinositol 4,5-bisphosphate 3-kinase catalytic subunit gamma isoform, sequence (P48736 whole entry, canonical isoform): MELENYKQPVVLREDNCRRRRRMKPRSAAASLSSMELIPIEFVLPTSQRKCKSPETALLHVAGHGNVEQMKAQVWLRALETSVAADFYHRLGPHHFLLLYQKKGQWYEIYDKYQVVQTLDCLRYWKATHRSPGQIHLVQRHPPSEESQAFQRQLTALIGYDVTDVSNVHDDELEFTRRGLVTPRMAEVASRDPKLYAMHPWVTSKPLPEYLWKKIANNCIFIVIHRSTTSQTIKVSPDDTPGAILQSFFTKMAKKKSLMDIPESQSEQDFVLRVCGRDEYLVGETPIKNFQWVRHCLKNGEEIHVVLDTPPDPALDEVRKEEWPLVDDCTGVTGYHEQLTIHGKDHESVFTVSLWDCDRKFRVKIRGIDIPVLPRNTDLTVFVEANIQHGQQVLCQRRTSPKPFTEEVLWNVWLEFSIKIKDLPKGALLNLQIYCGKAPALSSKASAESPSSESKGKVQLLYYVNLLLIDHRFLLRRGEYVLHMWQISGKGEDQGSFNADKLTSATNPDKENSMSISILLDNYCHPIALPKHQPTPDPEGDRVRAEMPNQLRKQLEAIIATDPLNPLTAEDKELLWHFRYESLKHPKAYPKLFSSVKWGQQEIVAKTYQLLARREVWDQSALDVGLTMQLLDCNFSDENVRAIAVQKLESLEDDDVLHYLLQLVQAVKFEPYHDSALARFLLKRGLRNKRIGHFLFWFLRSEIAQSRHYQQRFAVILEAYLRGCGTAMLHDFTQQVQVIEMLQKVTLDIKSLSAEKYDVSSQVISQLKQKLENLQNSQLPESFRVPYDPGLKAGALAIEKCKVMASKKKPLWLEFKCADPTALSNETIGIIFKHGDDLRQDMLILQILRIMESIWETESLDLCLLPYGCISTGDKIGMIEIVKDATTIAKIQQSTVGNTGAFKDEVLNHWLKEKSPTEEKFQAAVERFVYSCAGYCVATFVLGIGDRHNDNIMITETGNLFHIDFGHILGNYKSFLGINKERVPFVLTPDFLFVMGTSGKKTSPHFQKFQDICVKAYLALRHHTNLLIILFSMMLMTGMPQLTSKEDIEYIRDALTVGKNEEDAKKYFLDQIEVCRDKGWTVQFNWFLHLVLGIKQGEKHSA

O=c1nc(N2CCOCC2)oc2c(OCc3cccnc3)cccc12
IC50 [1]: 0.36 µM

O=c1nc(N2CCOCC2)oc2cc(OCc3ccncc3)ccc12
IC50 [1]: 4.2 µM

Cc1c(OCc2ccccc2)ccc2c(=O)n(Cc3ccccc3)c(=O)oc12
IC50 [2]: 85 µM

CN1CCN(CCOc2cccc3c(=O)nc(N4CCOCC4)oc23)CC1
IC50 [1]: 1.7 µM

O=c1nc(N(Cc2cccnc2)c2cccnc2)oc2c(-c3ccccc3)cccc12
IC50 [2]: 65 µM

Cc1c(OCc2ccncc2)ccc2c(=O)nc(N3CCOCC3)oc12
IC50 [1]: 1.2 µM

O=c1nc(N(Cc2cccnc2)c2cccnc2)oc2cc(OCc3cccnc3)ccc12
IC50 [1]: 14.8 µM

O=c1nc(N2CCOCC2)oc2c(OCc3ccncc3)cccc12
IC50 [1]: 1.6 µM

Cc1c(OCc2cccnc2)ccc2c(=O)nc(N3CCOCC3)oc12
IC50 [3]: 0.13 µM
IC50 [1]: 0.28 µM
IC50 [4]: 2.02 µM
IC50 [5]: 0.72 µM
IC50 [6]: 0.14 µM

CN1CCN(CCOc2ccc3c(=O)nc(N4CCOCC4)oc3c2)CC1
IC50 [1]: 6.8 µM

O=c1nc(Nc2cccnc2)oc2c(-c3ccccc3)cccc12
IC50 [2]: 76 µM

O=c1nc(N(Cc2ccncc2)c2cccnc2)oc2c(-c3ccccc3)cccc12
IC50 [2]: 75 µM

Cc1c(OCc2cccnc2)ccc2c(=O)n(Cc3cccnc3)c(=O)oc12
IC50 [1]: 10 µM
IC50 [2]: 75 µM

O=c1nc(N(Cc2ccncc2)c2cccnc2)oc2cc(OCc3ccncc3)ccc12
IC50 [2]: 55 µM

Cc1c(OCc2ccccn2)ccc2c(=O)nc(N3CCOCC3)oc12
IC50 [1]: 1.3 µM

O=c1nc(N2CCOCC2)oc2c(OCc3ccccn3)cccc12
IC50 [1]: 0.62 µM

O=c1nc(N2CCOCC2)oc2cc(OCc3ccccn3)ccc12
IC50 [1]: 2.7 µM

O=c1nc(N2CCOCC2)oc2c(-c3ccccc3)cccc12
IC50 [3]: 4.07 µM
IC50 [1]: 0.3 µM
IC50 [4]: 0.95 µM
IC50 [5]: 1.5 µM
IC50 [6]: 3.36 µM

O=c1nc(N(Cc2ccccn2)c2cccnc2)oc2cc(OCc3ccccn3)ccc12
IC50 [1]: 5.7 µM

O=c1nc(Nc2cccnc2)oc2ccccc12
IC50 [2]: 90 µM

O=c1nc(N2CCOCC2)oc2cc(OCc3cccnc3)ccc12
IC50 [1]: 2.5 µM

Cc1cccc2c(=O)nc(N(Cc3cccnc3)c3cccnc3)oc12
IC50 [2]: 100 µM

O=c1nc(N(Cc2ccccn2)c2cccnc2)oc2c(OCc3ccccn3)cccc12
IC50 [1]: 7.8 µM

Cc1c(OCc2ccccn2)ccc2c(=O)n(Cc3ccccn3)c(=O)oc12
IC50 [2]: 85 µM

Cc1c(OCc2ccccn2)ccc2c(=O)nc(N(Cc3ccccn3)c3cccnc3)oc12
IC50 [2]: 35 µM

Cc1c(OCc2cccnc2)ccc2c(=O)nc(N(Cc3cccnc3)c3cccnc3)oc12
IC50 [1]: 2.5 µM
IC50 [2]: 10 µM

Cc1c(OCCN2CCN(C)CC2)ccc2c(=O)nc(N3CCOCC3)oc12
IC50 [3]: ≥ 100 µM
IC50 [1]: 0.5 µM
IC50 [4]: ≥ 100 µM
IC50 [5]: ≥ 100 µM
IC50 [6]: ≥ 100 µM

O=c1nc(N(Cc2cccnc2)c2cccnc2)oc2c(OCc3cccnc3)cccc12
IC50 [1]: 13.5 µM

Cc1cccc2c(=O)nc(N(Cc3ccccn3)c3cccnc3)oc12
IC50 [1]: 25.2 µM
